{
  "source": "paper PMC5453640",
  "about": "(Journal of medicinal chemistry, 2017)",
  "key": {"wild-type CFTR [1]": {"target": "T1, wild-type CFTR (Homo sapiens, UniProt P13569)", "T1 sequence (P13569 whole entry)": "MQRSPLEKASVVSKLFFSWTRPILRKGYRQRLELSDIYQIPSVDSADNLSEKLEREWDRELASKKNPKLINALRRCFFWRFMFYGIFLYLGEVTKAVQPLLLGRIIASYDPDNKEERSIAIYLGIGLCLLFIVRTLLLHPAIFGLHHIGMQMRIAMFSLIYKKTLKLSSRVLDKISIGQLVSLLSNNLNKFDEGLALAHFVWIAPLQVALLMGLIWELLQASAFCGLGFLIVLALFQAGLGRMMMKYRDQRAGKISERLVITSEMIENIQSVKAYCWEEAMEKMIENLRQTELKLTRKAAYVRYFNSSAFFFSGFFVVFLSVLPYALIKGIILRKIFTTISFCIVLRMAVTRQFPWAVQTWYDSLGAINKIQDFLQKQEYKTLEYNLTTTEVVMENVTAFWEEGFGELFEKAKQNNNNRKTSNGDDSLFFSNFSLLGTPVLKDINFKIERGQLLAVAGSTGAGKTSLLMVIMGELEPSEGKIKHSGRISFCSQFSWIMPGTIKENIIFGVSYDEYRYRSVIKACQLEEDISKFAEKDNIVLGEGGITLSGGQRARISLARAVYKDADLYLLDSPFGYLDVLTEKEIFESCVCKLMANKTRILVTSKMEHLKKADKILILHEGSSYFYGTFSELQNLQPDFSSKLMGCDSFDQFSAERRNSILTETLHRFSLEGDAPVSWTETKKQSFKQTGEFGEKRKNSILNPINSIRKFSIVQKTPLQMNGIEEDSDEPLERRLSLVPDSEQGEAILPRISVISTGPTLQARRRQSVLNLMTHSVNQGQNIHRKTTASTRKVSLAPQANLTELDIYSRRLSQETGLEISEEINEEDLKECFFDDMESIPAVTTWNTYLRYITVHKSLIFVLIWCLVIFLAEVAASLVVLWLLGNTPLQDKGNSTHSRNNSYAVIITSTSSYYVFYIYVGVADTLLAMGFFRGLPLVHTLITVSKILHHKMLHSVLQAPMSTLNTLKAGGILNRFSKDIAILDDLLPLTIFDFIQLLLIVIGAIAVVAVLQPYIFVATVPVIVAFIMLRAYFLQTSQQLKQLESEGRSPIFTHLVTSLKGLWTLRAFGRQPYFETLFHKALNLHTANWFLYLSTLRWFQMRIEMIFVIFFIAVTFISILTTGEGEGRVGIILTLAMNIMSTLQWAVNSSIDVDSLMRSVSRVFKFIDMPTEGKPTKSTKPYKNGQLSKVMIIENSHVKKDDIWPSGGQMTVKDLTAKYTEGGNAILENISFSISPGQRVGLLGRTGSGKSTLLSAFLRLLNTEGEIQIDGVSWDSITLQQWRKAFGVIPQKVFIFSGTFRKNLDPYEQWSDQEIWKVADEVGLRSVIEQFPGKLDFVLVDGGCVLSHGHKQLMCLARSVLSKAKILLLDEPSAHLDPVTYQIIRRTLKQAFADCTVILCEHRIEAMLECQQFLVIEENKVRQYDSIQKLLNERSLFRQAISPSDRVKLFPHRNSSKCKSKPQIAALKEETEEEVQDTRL", "assay": "cell-based plate reader assay of CFTR function", "details": "for CFTR activation potency of synthesized analogs, comparison in words: Charts 1-3; for CFTR activation potency of commercial analogs, SAR summary in words: commercially available analogs of 1, Supporting Information Table 1"}, "TMEM16A": {"tested_on": "TMEM16A", "assay": "TMEM16A plate reader assay in FRT cells expressing YFP", "type": "cell-based", "details": "10 μM", "in_short": "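FRT cells stably coexpressing TMEM16A and YFP-H148Q halide sensor, test compound at 10 μM. Activation was tested by iodide addition and inhibition by iodide plus ATP. Assay run like the CFTR plate assay: 2 s baseline, then 12 s after rapid iodide addition. The initial iodide influx rate from YFP quenching was taken as channel function. Representative of two to four experiment sets.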"}, "FRT cells": {"tested_on": "FRT cells", "assay": "Alamar Blue cytotoxicity assay", "type": "cell-based, rat", "details": "10 μM, 8 h"}, "wild-type CFTR [2]": {"target": "T1, wild-type CFTR", "assay": "short-circuit current measurement in CFTR-expressing FRT cells", "type": "cell-based", "details": "compared with maximal concentration of forskolin", "in_short": "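FRT cells expressing human wild-type CFTR on inserts in Ussing chambers. Basolateral HCO3−-buffered and apical half-Cl− solutions; basolateral membrane permeabilized with 250 μg/mL amphotericin B. Gassed with 95% O2/5% CO2 at 37 °C under voltage clamp. Sequence: low forskolin, cumulative test compound, maximal forskolin, then 10 μM CFTRinh-172. EC50 from concentration–response, n = 3.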"}, "[3]": {"tested_on": "non-TMEM16A calcium-activated chloride channel (CaCC) in HT-29 cells", "assay": "non-TMEM16A CaCC plate reader assay in HT-29 cells expressing YFP", "type": "cell-based", "details": "10 μM", "in_short": "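HT-29 cells expressing cytoplasmic YFP halide sensor, test compound at 10 μM. Activation was tested by iodide addition and inhibition by iodide plus ATP, reading YFP fluorescence quenching from iodide influx. The initial rate of iodide influx was computed as a linear measure of non-TMEM16A CaCC function. Representative of two to four experiment sets.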"}, "[4]": {"tested_on": "cellular cAMP in FRT cells", "assay": "cAMP immunoassay in FRT cells", "type": "cell-based, rat", "details": "10 μM, 10 min, without or with 90 nM forskolin"}, "[5]": {"type": "in vitro ADME", "details": "5 μM, rat hepatic microsomes, NADPH"}, "[6]": {"tested_on": "tear fluid secretion in mice", "details": "cited from earlier work"}, "[7]": {"tested_on": "tear volume in wild-type mice", "assay": "tear fluid volume after single ocular delivery, wild-type mice", "type": "in vivo, mouse"}, "[8]": {"tested_on": "tear volume in CF mice lacking functional CFTR", "assay": "tear fluid volume after single ocular delivery, CF mice", "type": "in vivo, mouse", "details": "single ocular delivery 250 pmol"}, "CFTR in HBE cells": {"target": "CFTR in HBE cells (Homo sapiens, UniProt P13569)", "sequence (P13569 whole entry)": "as above", "assay": "CFTR activation in HBE cells by short-circuit current", "type": "cell-based"}, "[9]": {"tested_on": "cytoplasmic calcium in FRT cells", "assay": "cytoplasmic calcium by Fluo-4 fluorescence in FRT cells", "type": "cell-based, rat", "details": "10 μM, 5 min pretreatment"}},
  "note": "Entries after “also recorded” stand apart in the source; their conditions may differ.",
  "data": [
    {"smiles": "CCN(CC)c1nc(Nc2cccc(C(=O)O)c2)nc(OC(C(F)(F)F)C(F)(F)F)n1", "note": "[6a]", "values": [
      {"measurement": "CFTR activation potency of synthesized analogs, comparison in words", "setting": "wild-type CFTR [1]", "value": "comparable or slightly better potency than non-substituted aniline (1)"}
    ]},
    {"smiles": "CCN(CC)c1nc(Nc2cccc(F)c2)nc(OC(C(F)(F)F)C(F)(F)F)n1", "note": "[6b]", "values": [
      {"measurement": "CFTR activation potency of synthesized analogs, comparison in words", "setting": "wild-type CFTR [1]", "value": "comparable or slightly better potency than non-substituted aniline (1)"}
    ]},
    {"smiles": "CCN(CC)c1nc(Nc2cccc(Cl)c2)nc(OC(C(F)(F)F)C(F)(F)F)n1", "note": "[6c]", "values": [
      {"measurement": "CFTR activation potency of synthesized analogs, comparison in words", "setting": "wild-type CFTR [1]", "value": "significantly reduced potency"}
    ]},
    {"smiles": "CCN(CC)c1nc(Nc2cccc([N+](=O)[O-])c2)nc(OC(C(F)(F)F)C(F)(F)F)n1", "note": "[6d]", "values": [
      {"measurement": "CFTR activation potency of synthesized analogs, comparison in words", "setting": "wild-type CFTR [1]", "value": "comparable or slightly better potency than non-substituted aniline (1)"}
    ]},
    {"smiles": "CCN(CC)c1nc(Nc2ccc3cn[nH]c3c2)nc(OC(C(F)(F)F)C(F)(F)F)n1", "note": "[6h]", "values": [
      {"measurement": "CFTR activation potency of synthesized analogs, comparison in words", "setting": "wild-type CFTR [1]", "value": "less potent than 1"},
      {"measurement": "fold more potent than regioisomer 6i", "setting": "wild-type CFTR [1]; EC50 ratio, Chart 2", "value": "~ 3 fold"}
    ]},
    {"smiles": "CCN(CC)c1nc(Nc2ccc3[nH]ncc3c2)nc(OC(C(F)(F)F)C(F)(F)F)n1", "note": "[6i]", "values": [
      {"measurement": "CFTR activation potency of synthesized analogs, comparison in words", "setting": "wild-type CFTR [1]", "value": "less potent than 1"}
    ]},
    {"smiles": "CCN(CC)c1nc(Nc2ccc3ncoc3c2)nc(OC(C(F)(F)F)C(F)(F)F)n1", "note": "[6j]", "values": [
      {"measurement": "CFTR activation potency of synthesized analogs, comparison in words", "setting": "wild-type CFTR [1]", "value": "greater potency than 1"}
    ]},
    {"smiles": "CCN(CC)c1nc(Nc2ccc3ncsc3c2)nc(OC(C(F)(F)F)C(F)(F)F)n1", "note": "[6k]", "values": [
      {"measurement": "inhibition or activation of CaCC in TMEM16A-expressing FRT cells", "setting": "TMEM16A", "value": "neither inhibited nor activated"},
      {"measurement": "cytotoxicity (Alamar Blue)", "setting": "FRT cells", "value": "did not produce significant toxicity"},
      {"measurement": "CFTR activation potency of synthesized analogs, comparison in words", "setting": "wild-type CFTR [1]", "value": "significantly greater potency than 1"},
      {"measurement": "fold increase in potency over benzoxazole 6j", "setting": "wild-type CFTR [1]; EC50 ratio, Chart 2", "value": "~ 3 fold"},
      {"measurement": "extent of CFTR activation (short-circuit current)", "setting": "wild-type CFTR [2]", "value": "full CFTR activation"},
      {"measurement": "inhibition or activation of CaCC in HT-29 cells", "setting": "[3]", "value": "neither inhibited nor activated"},
      {"measurement": "elevation of cellular cAMP", "setting": "[4]", "value": "did not elevate cellular cAMP"}
    ]},
    {"smiles": "CNc1nc(Nc2ccc(C(C)=O)cc2)nc(OC(C(F)(F)F)C(F)(F)F)n1", "note": "[K001]", "values": [
      {"measurement": "CFTR activation potency of commercial analogs, SAR summary in words", "setting": "wild-type CFTR [1]", "value": "reduced activity"}
    ]},
    {"smiles": "COc1nc(Nc2ccc([N+](=O)[O-])cc2)nc(OC)n1", "note": "[K023]", "values": [
      {"measurement": "CFTR activation potency of commercial analogs, SAR summary in words", "setting": "wild-type CFTR [1]", "value": "greatly reduced potency"}
    ]},
    {"smiles": "CC(C)(C)Nc1nc(Nc2ccc(OC(F)(F)Cl)cc2)nc(OCC(F)(F)F)n1", "note": "[K029]", "values": [
      {"measurement": "CFTR activation potency of commercial analogs, SAR summary in words", "setting": "wild-type CFTR [1]", "value": "reduced potency"}
    ]},
    {"smiles": "CNc1nc(Nc2ccc([N+](=O)[O-])cc2)nc(OCC(F)(F)C(F)F)n1", "note": "[K032]", "values": [
      {"measurement": "CFTR activation potency of commercial analogs, SAR summary in words", "setting": "wild-type CFTR [1]", "value": "best potency"}
    ]},
    {"smiles": "CCC(C)Nc1nc(Nc2ccc([N+](=O)[O-])cc2)nc(OC(C(F)(F)F)C(F)(F)F)n1", "note": "(stereo not drawn) [K056]", "values": [
      {"measurement": "CFTR activation potency of commercial analogs, SAR summary in words", "setting": "wild-type CFTR [1]", "value": "reduced potency"}
    ]},
    {"smiles": "C=CCNc1nc(Nc2cccc([N+](=O)[O-])c2)nc(OC(C(F)(F)F)C(F)(F)F)n1", "note": "[K059]", "values": [
      {"measurement": "CFTR activation potency of commercial analogs, SAR summary in words", "setting": "wild-type CFTR [1]", "value": "best potency"}
    ]},
    {"smiles": "FC(F)(F)COc1nc(Nc2ccc(OC(F)(F)F)cc2)nc(NC2CC2)n1", "note": "[K079]", "values": [
      {"measurement": "CFTR activation potency of commercial analogs, SAR summary in words", "setting": "wild-type CFTR [1]", "value": "reduced activity"}
    ]},
    {"smiles": "CCN(CC)c1nc(Nc2ccccc2)nc(OC(C(F)(F)F)C(F)(F)F)n1", "note": "[compound 1, N,N-Diethyl-6-[(1,1,1,3,3,3-hexafluoropropan-2-yl)oxy]-N′-phenyl-1,3,5-triazine-2,4-diamine]", "values": [
      {"measurement": "CFTR activation potency of synthesized analogs, comparison in words", "setting": "wild-type CFTR [1]", "value": "more potent than tetrafluoropropanol (7a)"},
      {"measurement": "CFTR activation potency of commercial analogs, SAR summary in words", "setting": "wild-type CFTR [1]", "value": "best potency"},
      {"measurement": "metabolic stability in hepatic microsomes, in words", "setting": "[5]", "value": "metabolized rapidly"},
      {"measurement": "tear fluid secretion after topical delivery", "setting": "[6]", "value": "increased tear fluid secretion in mice; also recorded: increased tear fluid secretion after topical delivery"}
    ]},
    {"smiles": "CNc1nc(Nc2ccccc2)nc(OCC(F)(F)C(F)F)n1", "note": "[compound 12, N-Methyl-N′-phenyl-6-(2,2,3,3-tetrafluoropropoxy)-1,3,5-triazine-2,4-diamine]", "values": [
      {"measurement": "inhibition or activation of CaCC in TMEM16A-expressing FRT cells", "setting": "TMEM16A", "value": "neither inhibited nor activated"},
      {"measurement": "cytotoxicity (Alamar Blue)", "setting": "FRT cells", "value": "did not produce significant toxicity"},
      {"measurement": "fold better EC50 than diethylamine analog 6a", "setting": "wild-type CFTR [1]; EC50 ratio, Chart 3", "value": "~ 50 fold"},
      {"measurement": "fold more potent than hexafluoropropanol analog 11", "setting": "wild-type CFTR [1]; EC50 ratio, Chart 3", "value": "~ 3 fold"},
      {"measurement": "extent of CFTR activation (short-circuit current)", "setting": "wild-type CFTR [2]", "value": "fully activated CFTR chloride conductance; also recorded: full CFTR activation"},
      {"measurement": "duration of sustained in vivo efficacy in increasing tear volume", "setting": "[7]; mice, dose not given", "value": "at least 8 h"},
      {"measurement": "time over which tear volume returned to baseline", "setting": "[7]; wild-type mice, single topical dose 100 μM (250 pmol)", "value": "12 to 24", "unit": "h"},
      {"measurement": "duration of sustained increase in tear volume", "setting": "[7]; wild-type mice, single topical dose 100 μM (250 pmol) in 2.5 μL", "value": 8, "unit": "h"},
      {"measurement": "duration of sustained effect on tear volume", "setting": "[7]; wild-type mice, single topical dose down to 25 pmol", "value": 8, "unit": "h"},
      {"measurement": "time of maximal tear volume", "setting": "[7]; wild-type mice, single topical doses down to 25 pmol", "value": "1 to 3", "unit": "h"},
      {"measurement": "effect on tear volume in CF mice", "setting": "[8]", "value": "without effect; also recorded: did not increase tear volume"},
      {"measurement": "inhibition or activation of CaCC in HT-29 cells", "setting": "[3]", "value": "neither inhibited nor activated"},
      {"measurement": "CFTR activation in HBE cells after forskolin", "setting": "CFTR in HBE cells; 0.1 μM compound, after 100 nM forskolin", "value": "fully activated CFTR"},
      {"measurement": "CFTR activation in HBE cells without forskolin", "setting": "CFTR in HBE cells; absence of basal CFTR phosphorylation produced by forskolin", "value": "did not activate CFTR"},
      {"measurement": "increase of cytoplasmic calcium", "setting": "[9]", "value": "without causing cAMP or calcium elevation"},
      {"measurement": "elevation of cellular cAMP", "setting": "[4]", "value": "without causing cAMP or calcium elevation; also recorded: did not elevate cellular cAMP"}
    ]}
  ]
}
